In the array DNA melting data of Ke et al. (doi:10.1101/2024.01.08.574731) one finds folding enthalpy and Tm data, which are given here for 36 sequences.

Data set [1] can be described thus: folding enthalpy; higher = less favourable; fluorescence melt of hairpins on a sequencing array, two-state fit. The conditions noted are these: sodium 0.088 M. In a few lines:
(§1)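 Cy3 signals were normalised both to pre-quench Cy3 and to control constructs. They came from library hairpins carrying annealed Cy3 and quencher oligos on a sequenced MiSeq flow cell, imaged in 50 mM Na-HEPES pH 8.0, 25 mM NaCl, in 2.5 °C steps up to 60 °C. Bootstrapped two-state fits gave melting temperature and folding enthalpy, and four replicates were combined by inverse variance. Fitted temperatures were then raised by 9.35 °C to match UV melts.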

Data set [2] can be described thus: melting temperature; fluorescence melt of hairpins on a sequencing array, two-state fit, raised by 9.35 °C to match UV melts. The conditions noted are these: sodium 0.088 M. In a few lines:
as §1

Regarding GGCGCTCGAAAGAGGCC (((.(((....)))))), the folding enthalpy in data set [1] is -40.1 kcal/mol. In addition, in data set [2], the Tm amounted to 57.5 °C.
Take GGCGCTGGAAACGGTGCC (((.(.(....).).))): in data set [1], the folding enthalpy is -31.2 kcal/mol. Further, the Tm in data set [2] came out at 52.7 °C.
As for GGCGGATCGAAAGATGCC (((..(((....)))))), in data set [1], the folding enthalpy is -22.7 kcal/mol. Moreover, the Tm in data set [2] was determined as 46.1 °C.
For the sequence GGCGGCGAAAGCCAAGCC ((((((....)))..))), in data set [1], the folding enthalpy was -25.5 kcal/mol. Besides, the Tm in data set [2] worked out at 63.9 °C.
For GGCGGCGAAAGCCTGGCC ((((((....)))..))), the folding enthalpy in data set [1] is -19.9 kcal/mol. In data set [2], the Tm was 61.8 °C.
Take GGCGGCGGAAACACCGCC (((((.(....).))))): the folding enthalpy in data set [1] is -21.9 kcal/mol. In addition, the Tm in data set [2] is 65.2 °C.
Taken in the same sequence, the figures for GGCGGTCGAAAGACAGCC (((.(((....))).))) were -35 kcal/mol and 67.7 °C.
As to GGCGGTGGAAACACCACC ((.((((....)))).)), the folding enthalpy in data set [1] was -27.5 kcal/mol. Moreover, in data set [2], the Tm was 53 °C.
With GGCGGTTCGAAAGAAGCC (((..(((....)))))), the folding enthalpy in data set [1] was -16.6 kcal/mol. Also, in data set [2], the Tm is 41 °C.
GGCGTACGAAAGTAAGCC (((.(((....))).))): the folding enthalpy in data set [1] was -35.1 kcal/mol. Moreover, the Tm in data set [2] worked out at 59.3 °C.
GGCGTAGAAATACGCC ((((((....)))))): the folding enthalpy in data set [1] is -37.5 kcal/mol. Also, the Tm in data set [2] came to 66.1 °C.
For GGCGTAGGAAACTGTGCC (((..((....))..))), in that order: -27 kcal/mol and 39.4 °C.
For the sequence GGCGTCGAAAGACCGCC ((((((....))).))), the folding enthalpy in data set [1] was -34.5 kcal/mol. In addition, the Tm in data set [2] was determined as 60.5 °C.
Consider GGCGTCGAAAGACGGGCC ((((((....)))..))), for which the folding enthalpy in data set [1] was -12.7 kcal/mol. Further, the Tm in data set [2] is 52 °C.
For GGCGTCGGAAACGACACC ((.((((....)))).)), in that order: -30.1 kcal/mol and 53.9 °C.
Regarding GGCGTGGCGAAAGCCGCC (((..(((....)))))), the folding enthalpy in data set [1] was -16.4 kcal/mol. Further, in data set [2], the Tm amounted to 66.7 °C.
For GGCGTGGGAAACCATGCC (((.(((....))).))), the folding enthalpy in data set [1] is -44.5 kcal/mol. Besides, the Tm in data set [2] is 61.4 °C.
As to GGCGTGGGAAACCGCGTC (.((.((....)).)).), the folding enthalpy in data set [1] was -27.4 kcal/mol. The Tm in data set [2] came out at 52.2 °C.
With GGCGTGTCGAAAGACGCC (((..(((....)))))), the folding enthalpy in data set [1] was -23.6 kcal/mol. Moreover, the Tm in data set [2] worked out at 58.7 °C.
With GGCGTTCGAAAGAAAGCC (((.(((....))).))), the folding enthalpy in data set [1] is -34.1 kcal/mol. The Tm in data set [2] came to 56.8 °C.
For the sequence GGCTAAGGAAACTTAGTC (.(((((....))))).), the folding enthalpy in data set [1] is -36.7 kcal/mol. For the same sequence, the Tm in data set [2] came to 42.4 °C.
For the sequence GGCTACCGAAAGGTTGCC (((.(((....))).))), the folding enthalpy in data set [1] was -35.5 kcal/mol. Moreover, in data set [2], the Tm came out at 63 °C.
For GGCTACGAAAGTACCGCC ((((((....)))..))), the folding enthalpy in data set [1] is -23.1 kcal/mol. Also, the Tm in data set [2] came to 48.4 °C.
For GGCTACGAAAGTACGGCC ((((((....)))..))), in that order: -23.9 kcal/mol and 46.5 °C.
Take GGCTACGAAAGTAGCGCC ((((((....)))..))): the folding enthalpy in data set [1] was -9.93 kcal/mol. Moreover, the Tm in data set [2] worked out at 55.7 °C.
Take GGCTACGCGAAAGCGGCC (((..(((....)))))): the folding enthalpy in data set [1] was -17.2 kcal/mol. For the same sequence, the Tm in data set [2] amounted to 56.9 °C.
Regarding GGCTACGGAAACATAGCC (((((.(....).))))), the folding enthalpy in data set [1] is -28.8 kcal/mol. Besides, the Tm in data set [2] turned out to be 43.8 °C.
For the sequence GGCTACGGAAACGTAACC ((.((((....)))).)), the folding enthalpy in data set [1] is -26.2 kcal/mol. For the same sequence, in data set [2], the Tm worked out at 42.1 °C.
With GGCTAGGCGAAAGCCGCC (((..(((....)))))), in data set [1], the folding enthalpy is -15 kcal/mol. Also, the Tm in data set [2] was 60.8 °C.
For GGCTAGGGAAACCTGGCC (((.(((....))).))), in that order: -44.8 kcal/mol and 55.5 °C.
Taken in the same sequence, the figures for GGCTAGGGAAACTTAGCC (((((.(....).))))) were -37.1 kcal/mol and 49.4 °C.
For GGCTATACGAAAGTAGCC (((..(((....)))))), the folding enthalpy in data set [1] was -32.6 kcal/mol. The Tm in data set [2] was found to be 48.7 °C.
GGCTCACGAAAGTGGCC (((.(((....)))))): in data set [1], the folding enthalpy is -26.3 kcal/mol. The Tm in data set [2] was found to be 56.6 °C.
With GGCTCAGGAAACCGAGCC (((((.(....).))))), the folding enthalpy in data set [1] was -49.1 kcal/mol. For the same sequence, in data set [2], the Tm was 54.5 °C.
Take GGCTCATCGAAAGATGCC (((..(((....)))))): the folding enthalpy in data set [1] was -13.3 kcal/mol. Also, the Tm in data set [2] came to 37.5 °C.
As to GGCTCCGAAAGGAACGCC ((((((....)))..))), in data set [1], the folding enthalpy was -21 kcal/mol. Further, in data set [2], the Tm is 50.5 °C.
